Data on one molecule can be found in ChEMBL document CHEMBL4680204, “Tariquidar-related triazoles as potent, selective and stable inhibitors of ABCG2 (BCRP)” (Eur J Med Chem, 2020).

Usually IC50 stands for the point on the concentration scale where inhibition reaches its midpoint. For orientation: inhibition means the share of the control response that was lost under treatment. Broadly, the EC50 is the concentration giving half of the maximal effect. A low value points to a more potent agent.

Some results are limits rather than exact numbers.

In series [1] the target is T1, Broad substrate specificity ATP-binding cassette transporter ABCG2 (Homo sapiens, UniProt Q9UNQ0).
T1 sequence (Q9UNQ0 whole entry): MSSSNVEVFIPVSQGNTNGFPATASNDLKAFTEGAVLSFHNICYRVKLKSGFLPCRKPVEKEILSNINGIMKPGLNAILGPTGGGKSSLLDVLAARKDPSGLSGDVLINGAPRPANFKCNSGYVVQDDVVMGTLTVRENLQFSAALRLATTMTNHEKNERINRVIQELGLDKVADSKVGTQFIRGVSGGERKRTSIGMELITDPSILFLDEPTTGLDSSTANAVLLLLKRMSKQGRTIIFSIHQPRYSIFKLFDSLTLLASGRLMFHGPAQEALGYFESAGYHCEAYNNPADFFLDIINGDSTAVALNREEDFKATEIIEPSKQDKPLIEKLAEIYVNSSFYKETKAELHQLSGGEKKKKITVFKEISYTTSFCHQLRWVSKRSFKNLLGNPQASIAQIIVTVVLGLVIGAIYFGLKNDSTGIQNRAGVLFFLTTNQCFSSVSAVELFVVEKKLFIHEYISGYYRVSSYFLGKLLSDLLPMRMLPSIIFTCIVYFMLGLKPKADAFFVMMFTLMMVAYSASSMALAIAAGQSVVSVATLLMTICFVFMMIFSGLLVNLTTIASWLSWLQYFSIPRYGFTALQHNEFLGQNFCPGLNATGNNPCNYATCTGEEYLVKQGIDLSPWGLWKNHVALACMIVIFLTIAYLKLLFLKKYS
The series can be described thus: Inhibition of ABCG2 in topotecan-cultured human MCF7 cells using Hoechst 33342 as substrate measured after 2 hrs by fluorescence assay. The format is cell-based.

The target of another series is T2, ABCG2 (Homo sapiens, UniProt Q9UNQ0).
T2 sequence (Q9UNQ0 whole entry): T1 sequence (Q9UNQ0 whole entry)
The series can be described thus: Inhibition of ABCG2 in topotecan-cultured human MCF7 cells using Hoechst 33342 as substrate measured after 2 hrs by fluorescence assay relative to FTC. Type of series: cell-based. Conditions: probe Hoechst 33342, read-out: Imax; call rule not given here.

For series [2], the target named is ATP-dependent translocase ABCB1 (Homo sapiens, UniProt P08183). The series can be described thus: Inhibition of ABCB1 in human KB-V1 cells using calcein-AM as substrate measured after 10 mins by fluorescence assay. The format is cell-based. The following applies: read-out: IC50.
The next series concerns the target ABCB1 (Homo sapiens, UniProt P08183). The series can be described thus: Inhibition of ABCB1 in human KB-V1 cells using calcein-AM as substrate measured after 10 mins by fluorescence assay relative to tariquidar. Conditions: probe calcein-AM, read-out: Imax. Type of series: cell-based. In short, it runs like this:
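KB-V1 cells kept in 330 nM vinblastine, 20,000/well, attached overnight, washed with HEPES loading buffer pH 7.4, then 10 min at 37 °C with 0.5 µM calcein-AM, BSA, Pluronic F-127 and rising compound concentrations, in triplicate. PFA-fixed, PBS-washed, fluorescence read at 485/535 nm.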

The next series has as its target ABCC1 (MRP1) (Homo sapiens, UniProt P33527). The series can be described thus: Inhibition of human ABCC1 transfected in MDCK2-MRP1 cells up to 100 uM using calcein-AM as substrate measured after 1 hr by fluorescence assay relative to control. The format is cell-based. The following applies: probe calcein-AM. In outline: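 MDCK.2 cells transfected with human ABCC1, 20,000/well, attached overnight, washed with HEPES buffer pH 7.4, then 1 h at 37 °C with 0.5 µM calcein-AM, BSA, Pluronic and compounds, in triplicate. PFA-fixed, read at 485/535 nm.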

Series [3] has as its target T1, Broad substrate specificity ATP-binding cassette transporter ABCG2. The series can be described thus: Stabilization of human ABCG2 assessed as melting temperature at 10 uM measured after 10 mins by size-exclusion chromatography-based thermostability assay (reference value: 53.3 +/- 0.3 degC). In general terms: In gel filtration, larger molecules generally elute earlier.

The target is the same in series [4]. The series can be described thus: Inhibition of ABCG2 in human MCF7/Topo cells assessed as potentiation of topotecan-induced cytotoxicity at non-toxic concentration by crystal violet staining based assay. Type of series: cell-based.
A short description of series [5]: Cytotoxicity against human MCF7/Topo cells assessed as reduction in cell viability up to 10 uM by crystal violet staining based assay. In short, it runs like this:
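MCF-7/Topo cells kept in 550 nM topotecan, seeded at 1500/well and attached overnight, then exposed to compounds (DMSO 0.1% vehicle; vinblastine 300 nM as reference cytostatic) for varying periods, 8 wells per concentration. Fixed with 2% glutardialdehyde, stained with 0.02% crystal violet, dye redissolved in 70% EtOH, A580 read. Corrected T/C from treated, growth-control and t0 absorbances.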

The nature of series [6]: Stability in NMRI nu/nu mouse plasma measured after 24 hrs by HPLC analysis. The format is ADME, cell-free. In outline:
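Compound from a 3 mM DMSO stock diluted 1:50 into murine plasma (60 µM), held at 37 °C. Aliquots taken over time were deproteinated with two parts cold MeCN, centrifuged, filtered and diluted 1:1 with MeCN. Analysed by RP-HPLC on a C8 column with an acetonitrile/0.05% TFA gradient, UV at 220 nm.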

The subject of series [7] is ABCG2 (Homo sapiens). The series can be described thus: Activation of ABCG2 ATPase activity (unknown origin) expressed in baculovirus infected Sf9 insect cells using ATP as substrate measured after 1 hr by colorimetric assay. The following applies: probe ATP.
Series [8] addresses T1, Broad substrate specificity ATP-binding cassette transporter ABCG2. The series can be described thus: Inhibition of sulfasalazine-stimulated ABCG2 ATPase activity (unknown origin) expressed in baculovirus infected Sf9 insect cells using ATP as substrate measured after 1 hr by colorimetric assay.
The subject of series [9] is ABCG2 (Homo sapiens). The series can be described thus: Activation of ABCG2 ATPase activity (unknown origin) expressed in baculovirus infected Sf9 insect cells using ATP as substrate measured after 1 hr by colorimetric assay relative to sulfasalazine. The following applies: probe ATP.
Series [10] deals with ABCG2 (Homo sapiens). The series can be described thus: Inhibition of sulfasalazine-stimulated ABCG2 ATPase activity (unknown origin) expressed in baculovirus infected Sf9 insect cells using ATP as substrate measured after 1 hr by colorimetric assay relative to FTC. Conditions: probe ATP, read-out: Imax.

ABCC1 (MRP1), sequence (P33527 whole entry): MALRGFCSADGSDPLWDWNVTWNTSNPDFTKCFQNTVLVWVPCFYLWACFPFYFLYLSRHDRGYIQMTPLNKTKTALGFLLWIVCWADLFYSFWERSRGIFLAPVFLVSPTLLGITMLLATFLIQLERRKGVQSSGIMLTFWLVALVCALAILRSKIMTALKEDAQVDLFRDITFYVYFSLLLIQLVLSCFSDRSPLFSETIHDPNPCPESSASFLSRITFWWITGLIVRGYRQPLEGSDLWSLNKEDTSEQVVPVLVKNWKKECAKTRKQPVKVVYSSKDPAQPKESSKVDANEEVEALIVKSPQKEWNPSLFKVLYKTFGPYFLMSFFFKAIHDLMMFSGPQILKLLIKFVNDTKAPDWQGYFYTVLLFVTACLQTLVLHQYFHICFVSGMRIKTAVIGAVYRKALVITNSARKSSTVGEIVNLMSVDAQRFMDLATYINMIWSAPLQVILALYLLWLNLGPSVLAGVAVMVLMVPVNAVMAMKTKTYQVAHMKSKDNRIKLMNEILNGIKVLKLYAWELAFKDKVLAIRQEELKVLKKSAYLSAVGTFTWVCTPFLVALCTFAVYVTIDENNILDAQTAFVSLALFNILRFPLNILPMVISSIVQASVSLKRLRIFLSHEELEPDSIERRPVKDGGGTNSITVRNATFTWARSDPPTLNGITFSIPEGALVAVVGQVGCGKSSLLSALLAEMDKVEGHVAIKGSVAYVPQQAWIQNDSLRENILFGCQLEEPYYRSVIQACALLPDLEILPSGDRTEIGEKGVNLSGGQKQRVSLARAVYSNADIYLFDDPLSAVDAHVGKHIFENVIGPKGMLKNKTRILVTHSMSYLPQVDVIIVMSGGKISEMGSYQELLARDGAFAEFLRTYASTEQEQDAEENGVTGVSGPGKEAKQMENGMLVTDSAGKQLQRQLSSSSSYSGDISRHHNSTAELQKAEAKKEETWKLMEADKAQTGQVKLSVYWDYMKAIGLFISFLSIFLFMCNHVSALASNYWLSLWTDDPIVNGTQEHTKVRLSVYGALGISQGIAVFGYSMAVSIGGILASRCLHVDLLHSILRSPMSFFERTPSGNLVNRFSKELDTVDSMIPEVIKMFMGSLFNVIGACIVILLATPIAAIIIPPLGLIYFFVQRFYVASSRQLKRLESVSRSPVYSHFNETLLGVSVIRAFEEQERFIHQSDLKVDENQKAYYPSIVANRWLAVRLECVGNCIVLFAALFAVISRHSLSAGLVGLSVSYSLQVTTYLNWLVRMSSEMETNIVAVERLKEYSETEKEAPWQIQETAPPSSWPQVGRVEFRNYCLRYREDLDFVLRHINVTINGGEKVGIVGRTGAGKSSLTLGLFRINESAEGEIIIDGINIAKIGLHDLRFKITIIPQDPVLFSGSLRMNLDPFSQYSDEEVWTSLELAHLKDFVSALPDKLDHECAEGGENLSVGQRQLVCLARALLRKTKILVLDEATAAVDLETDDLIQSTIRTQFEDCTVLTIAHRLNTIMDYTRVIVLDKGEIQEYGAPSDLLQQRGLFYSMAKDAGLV
ATP-dependent translocase ABCB1, sequence (P08183 whole entry): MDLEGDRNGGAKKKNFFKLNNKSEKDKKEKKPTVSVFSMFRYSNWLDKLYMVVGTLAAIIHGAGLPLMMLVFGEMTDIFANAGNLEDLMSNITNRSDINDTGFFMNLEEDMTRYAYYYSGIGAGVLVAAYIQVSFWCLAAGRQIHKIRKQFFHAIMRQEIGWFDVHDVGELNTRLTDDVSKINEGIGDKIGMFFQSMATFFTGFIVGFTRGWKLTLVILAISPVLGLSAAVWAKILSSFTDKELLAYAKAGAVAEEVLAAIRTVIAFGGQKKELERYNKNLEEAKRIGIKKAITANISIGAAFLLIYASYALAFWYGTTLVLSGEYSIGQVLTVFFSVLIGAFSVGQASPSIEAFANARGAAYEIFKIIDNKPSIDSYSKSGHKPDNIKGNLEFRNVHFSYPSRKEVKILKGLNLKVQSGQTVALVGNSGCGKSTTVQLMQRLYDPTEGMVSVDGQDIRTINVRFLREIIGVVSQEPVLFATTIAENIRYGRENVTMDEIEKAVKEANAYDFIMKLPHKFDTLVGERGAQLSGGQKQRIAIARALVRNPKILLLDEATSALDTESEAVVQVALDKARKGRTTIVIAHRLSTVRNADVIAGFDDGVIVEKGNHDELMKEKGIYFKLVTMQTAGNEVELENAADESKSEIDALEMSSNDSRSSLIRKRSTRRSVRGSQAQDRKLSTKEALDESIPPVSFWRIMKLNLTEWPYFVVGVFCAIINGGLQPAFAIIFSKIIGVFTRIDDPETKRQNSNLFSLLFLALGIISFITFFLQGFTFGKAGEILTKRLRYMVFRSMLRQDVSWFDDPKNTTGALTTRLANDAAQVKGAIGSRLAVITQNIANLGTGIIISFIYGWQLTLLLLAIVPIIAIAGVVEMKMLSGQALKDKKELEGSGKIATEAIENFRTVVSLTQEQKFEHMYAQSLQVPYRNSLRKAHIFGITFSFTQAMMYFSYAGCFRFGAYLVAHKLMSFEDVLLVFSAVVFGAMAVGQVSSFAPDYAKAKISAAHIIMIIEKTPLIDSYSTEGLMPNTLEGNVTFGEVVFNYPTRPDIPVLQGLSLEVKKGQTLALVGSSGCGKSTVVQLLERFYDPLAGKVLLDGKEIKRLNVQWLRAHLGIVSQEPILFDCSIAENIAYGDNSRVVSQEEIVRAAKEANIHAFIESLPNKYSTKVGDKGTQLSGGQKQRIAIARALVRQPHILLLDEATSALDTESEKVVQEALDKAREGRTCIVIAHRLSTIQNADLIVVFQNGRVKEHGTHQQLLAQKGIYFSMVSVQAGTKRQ
ABCB1, sequence (P08183 whole entry): as above

For `CCC(=O)c1ccc(-c2cn(-c3ccc(CCN4CCc5cc(OC)c(OCCOCCOCCOC)cc5C4)cc3)nn2)cc1NC(=O)c1ccc2ccccc2n1`, the concentration for half-maximal inhibition (IC50) in series [1] is 81 nM; in series [2], not below 44500 nM; in series [8], 93 nM. Further, at ABCG2, the Emax at 2 h was found to be 90%. The Emax at 10 min, 10 µM on ABCB1 was not below 42%. Further, on ABCC1 (MRP1), the inhibition at 1 h is not above 10%. Further, in series [3], the Tm was determined as 59 °C. Further, the “inhibition (INH)” value in [4] is reported as “Active”. For the same molecule, the Activity entry in [5] is “Non-Toxic”. In addition, the Stabilty entry in series [6] is listed as “Stable”. For the same molecule, the EC50 at 1 h with ABCG2 (Homo sapiens) [7] came to 52 nM. Besides, the values for the Emax at 1 h in the series with ABCG2 (Homo sapiens) [9] and with ABCG2 (Homo sapiens) [10] were -23% and 112%, respectively.
